M1 ag: activates the M1 muscarinic receptor. B-score at 10 µM. AID 626. 64,000 compounds, 3% hits. CHO-M1 cells, Fluo-4 calcium fluorescence, agonist mode; active compounds read high;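 active means fluorescence rise, raw or as B-score row- and column-corrected plate score, outside the 99.7% band of its plate's samples, either direction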
S1P1 ag-PAM: S1P1 (human) agonism or agonism potentiation; 56,000 compounds, 0.57% hits; activation, % at 9.5 µM; S1P1 CRE-bla cells, forskolin, beta-lactamase FRET, potentiator mode; S1P1 agonist co-added at EC20, 2 nM; 100% = saturating reference agonist, 0% = basal;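 active means activation above a cutoff set at the mean activation of all tested compounds plus 3 SD, cut at about 54% in these data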;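 further: forskolin at 4 µM as EC80 and the EC20 agonist is SEW2871; 100% = SEW2871 at its EC100 plus forskolin at EC80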
M1 antagonist: blocks the rat M1 muscarinic receptor response to acetylcholine; P08482; B-score at 10 µM; 64,000 compounds, 3.4% hits; CHO-M1 cells, Fluo-4 calcium, ACh EC80 antagonist mode; active compounds read low;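 active means calcium fluorescence response, raw or row-and-column corrected B-score, differing from the plate sample mean either way at a set confidence level, mostly lower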
Target sequence (P08482 whole entry, looked up): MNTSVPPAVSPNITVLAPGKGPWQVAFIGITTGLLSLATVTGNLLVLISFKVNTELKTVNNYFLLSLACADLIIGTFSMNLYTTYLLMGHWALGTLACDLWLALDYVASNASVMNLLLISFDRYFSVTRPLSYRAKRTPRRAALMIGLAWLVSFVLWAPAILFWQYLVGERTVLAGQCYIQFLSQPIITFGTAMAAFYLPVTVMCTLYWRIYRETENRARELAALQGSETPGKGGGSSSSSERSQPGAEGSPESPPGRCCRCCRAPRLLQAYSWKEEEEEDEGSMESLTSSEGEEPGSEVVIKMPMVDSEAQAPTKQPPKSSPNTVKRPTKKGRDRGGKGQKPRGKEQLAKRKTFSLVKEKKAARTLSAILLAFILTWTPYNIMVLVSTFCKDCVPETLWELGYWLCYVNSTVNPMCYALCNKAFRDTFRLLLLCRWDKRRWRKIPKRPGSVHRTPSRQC
D1 allo mod: allosteric modulators of human D1 dopamine receptor; P21728; HEK293 D1, CRE-luciferase, dopamine EC30 potentiation; actives deviate in either direction; B-score at 10 µM; 58,000 compounds, 5.9% hits; AID 641;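 active means luminescence count or its row- and column-corrected plate score outside the 99.7% band of the plate's sample wells, on either side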
S1P3 ag: S1P3 (human) receptor agonism; S1P3 NFAT-BLA reporter cells, FRET ratio; relative to 1 µM S1P, basal subtracted; activation, % at 4.5 µM; 60,000 compounds, 0.1% hits; AID 373;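 active means activation above the screen-wide mean plus 3 SD, cut at about 4.5% in these data, passing the limit was not always enough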
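Measure – % activation relative to 1 µM S1P (100%), per plate · System – stable CHO line with human S1P3, Gα16, NFAT-BLA reporter · Timing – cells plated overnight, compound 4 h 37 °C, substrate 2 h RT · Technique – fluorescent BLA substrate, ex 405 nm, em 460/535 nm ratio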
M1 antag conf: M1 muscarinic receptor (rat) antagonism, confirmed; shares compounds with M1 antagonist; CHO-M1 cells, Fluo-4 calcium, ACh EC80 antagonism; active compounds read low; calcium response (max-min fluorescence) at 10 µM; 1,700 compounds, 43% hits;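 active means calcium response below the same-plate mean of wells given acetylcholine alone at its 80%-effect dose, minus 3 SD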;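 further: raw fluorescence intensity difference in arbitrary instrument units and not normalized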
mGluR4 antag: acts on human mGluR4 in M1 antagonist selectivity test; shares compounds with M1 antagonist; CHO-mGluR4 calcium flux, Fluo-4 fluorescence, glutamate EC80; active compounds read low; fluorescence response (max-min) at 10 µM; 1,700 compounds, 0.9% hits; AID 678;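 active means fluorescence response below the plate's average for near-maximal glutamate wells, less 3 SD of those wells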;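 further: raw unnormalized fluorescence span taken in the window right after glutamate addition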
Active calls of the source: *; . = no result shown. The list is not random: actives were taken first. Their share in the collection is about 11%.

SMILES | M1 ag | S1P1 ag-PAM | M1 antagonist | D1 allo mod | S1P3 ag | M1 antag conf | mGluR4 antag
CC(C)Sc1nc(SCC(=O)NCc2ccco2)c2c3c(sc2n1)COC(C)(C)C3 | 0 | . | -1.9* | . | . | 681 | 214
COC(=O)c1ccc(Oc2nc(N3CCCCC3)nc(N3CCOCC3)n2)cc1 | -0.92 | . | -2.3* | 0.2 | -1 | 457 | 186
COC(=O)c1ccc(S(=O)(=O)N(Cc2cc3cc4c(cc3[nH]c2=O)OCO4)C2CCCCC2)cc1 | -0.2 | -6 | 1.3 | -0.038 | 0 | . | .
CCOCCn1c(SCC(=O)OCc2ccccc2)nc2c1c(=O)[nH]c(=O)n2C | -0.66 | -4 | 0.56 | -0.4 | -1 | . | .
COc1c2c(nc3occc13)C(CCC(C)(C)O)(OC)C(O)CC2 (stereo not given) | 0.045 | -6 | -0.82 | 0.21 | 2 | . | .
CC(C)(C)C1CCc2[nH]nc(C(=O)O)c2C1 (stereo not given) | -0.35 | -1 | 0.02 | -0.24 | -1 | . | .
CC1CCN(CCc2nc3cc(NC(=O)Nc4ccccc4)ccc3n2C)CC1 | -1.1 | 15 | -10* | -0.24 | 1 | 302* | 209
CCCc1nn(CCc2ccccn2)c(N)c1CC | 0.21 | -1 | -0.2 | 0.4 | 0 | . | .
Cc1cc(C)n(S(=O)(=O)c2cccc(Cl)c2Cl)n1 | 0.0031 | -12 | -0.87 | 0.11 | -1 | . | .
O=C(NCCN1CCN(C(=O)c2cccs2)CC1)c1cccs1 | -0.6 | -11 | -2.3* | -0.42 | 0 | 560 | 234
CC1(C)CC(=O)C(C=Nc2ccc3cn[nH]c3c2)=C(O)C1 | -1 | 13 | -0.16 | 1.7 | -2 | . | .
CN(C1CCCCC1)S(=O)(=O)c1ccc(S(=O)(=O)N2CCCC2)cc1 | 0.3 | 13 | -3.3* | -0.53 | 0 | 327* | 236
COCCn1c(=N)c(C(=O)NCCc2ccc(OC)cc2)cc2c(=O)n3cccc(C)c3nc21 | 1.2 | -15 | -4.4* | -0.22 | 0 | 311* | 208
O=C(Nc1ccc(S(=O)(=O)N2CCCc3ccccc32)cc1)C1CCCO1 (stereo not given) | 0.36 | 7 | -9.7* | 0.31 | -1 | 29* | 208
Cn1c(=O)c2c(nc(CN3CCN(c4ccccc4)CC3)n2Cc2c(F)cccc2Cl)n(C)c1=O | 1.1 | 1 | 0.18 | -1.3 | -1 | . | .
COC(=O)c1ccc(CSc2nnc(SCc3ccc(C(=O)OC)o3)s2)o1 | 0.31 | 12 | -0.49 | 0.33 | 0 | . | .
O=c1c2cnn(-c3ccccc3Cl)c2ncn1Cc1cccnc1 | -0.58 | -10 | 0.86 | -0.84 | 1 | . | .
CCCCNC(=O)OCCNC(=O)NC | -0.51 | -2 | -0.19 | 0.26 | 0 | . | .
O=c1[nH]c2cc3c(cc2cc1CN(CC1CCCO1)S(=O)(=O)c1ccc(Cl)cc1)OCCO3 (stereo not given) | 0.013 | -8 | -4.2* | . | -1 | 614 | 269
Nc1c(-c2ccc(Cl)cc2)nnn1-c1ccccc1 | 0.41 | . | -3.2* | -1.7 | . | 642 | 180
Cc1c(C)n(C(=O)CN2CCC(C(N)=O)CC2)c2ccccc12 | -0.71 | -15 | 0.095 | 0.035 | 0 | . | .
O=C(O)c1[nH]c2ccc(Cl)cc2c1CC(=O)N1CCN(C(=O)c2ccco2)CC1 | -0.6 | -28 | -1.2 | -0.028 | 0 | . | .
COc1cc(C(=S)N2CCCC2)cc(Cl)c1O | -0.011 | 0 | -2* | . | -1 | 685 | 246
O=C(O)c1ccc(NC(=O)C2CC=CCC2C(=O)O)cc1 (stereo not given) | -0.07 | -6 | -7.2* | 0.049 | -2 | 644 | 244
CCc1cc2c3c(c(=O)oc2cc1OC)CCCC3 | 0.036 | . | -1.8* | 0.1 | -1 | 487 | 202
COc1cccc(CNC(=O)CCn2c(=O)oc3ccccc32)c1 | -0.32 | -16 | -3.5* | 0.19 | -2 | 538 | 253
Cn1nc(C(=O)N2CCN(S(=O)(=O)c3ccccc3)CC2)c2ccccc2c1=O | -0.07 | -4 | -0.3 | -0.09 | -1 | . | .
